Measurements taken from ChEMBL document CHEMBL3227917, “Structure-activity relationships of dimeric Catharanthus alkaloids. 2. Experimental antitumor activities of N-substituted deacetylvinblastine amide (vindesine) sulfates” (J Med Chem, 1979).

Assays:
[1] = Antitumor activity against mouse Ridgway osteogenic sarcoma allografted in AKR mouse assessed as tumor growth inhibition at 0.40 mg/kg, ip administered daily for 8 to 10 days compound treatment commenced 8 days after tumor implantation; assay type: functional; settings: route intraperitoneal, read-out: TGI
[2] = Antitumor activity against mouse Ridgway osteogenic sarcoma allografted in AKR mouse assessed as tumor growth inhibition at 0.20 mg/kg, ip administered daily for 8 to 10 days compound treatment commenced 8 days after tumor implantation; assay type: functional; settings: route intraperitoneal, read-out: TGI
[3] = Antitumor activity against mouse Gardner lymphosarcoma allografted in C3H mouse assessed as tumor growth inhibition at 0.40 mg/kg, ip administered daily for 8 to 10 days; assay type: functional; settings: route intraperitoneal, read-out: TGI
How it was run: (§1)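 Gardner lymphosarcoma in C3H mice; sulfate salts unless noted, given ip daily for 8–10 days, treatment starting 8 days after tumor implantation. Tumor growth inhibition scored as –, 0–25%; +, 26–50%; ++, 51–75%; +++, 76–100%; T, lethal to ≥5 of 10 animals per group. Average of one or more tests.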

[4] = Antitumor activity against mouse Gardner lymphosarcoma allografted in C3H mouse assessed as tumor growth inhibition at 0.20 mg/kg, ip administered daily for 8 to 10 days; assay type: functional; settings: route intraperitoneal, read-out: TGI; how it was run: as §1
Mus musculus [5] = assay: Toxicity in C3H mouse allografted with mouse Gardner lymphosarcoma assessed as lethality at 0.40 mg/kg, ip administered daily for 8 to 10 days; assay type: organism-based; parameters: dose 0.4 mg/kg, route intraperitoneal; settings: in vivo, 0.4 mg/kg
How it was run: (§2)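 Tumor-bearing mice given sulfate salts ip daily for 8–10 days; values are the average of one or more tests. Toxic means lethal to ≥5 of 10 animals per group.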

[6] = Antitumor activity against mouse Gardner lymphosarcoma allografted in C3H mouse assessed as tumor growth inhibition at 0.10 mg/kg, ip administered daily for 8 to 10 days; assay type: functional; settings: route intraperitoneal, read-out: TGI; how it was run: as §1
Mus musculus [7] = assay: Toxicity in AKR mouse allografted with mouse Ridgway osteogenic sarcoma assessed as lethality at 0.40 mg/kg, ip administered daily for 8 to 10 days compound treatment commenced 8 days after tumor implantation; assay type: organism-based; parameters: dose 0.4 mg/kg, route intraperitoneal; settings: in vivo, 0.4 mg/kg; how it was run: as §2
[8] = Antitumor activity against mouse Gardner lymphosarcoma allografted in C3H mouse assessed as tumor growth inhibition at 0.05 mg/kg, ip administered daily for 8 to 10 days; assay type: functional; settings: route intraperitoneal, read-out: TGI; how it was run: as §1
B16 [9] = assay: Antitumor activity against mouse B16 cells allografted in C57BL/6 mouse assessed as prolongation of host survival at 1.20 mg/kg, ip administered on days 1,5 and 9; assay type: functional; settings: route intraperitoneal
How it was run: (§3)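 B16 melanoma cells (10⁶ inoculum) implanted ip in C57BL/6 mice; groups of 10. Sulfate salts unless noted, given ip on days 1, 5 and 9. Single test. Survival prolongation is expressed as percent versus controls, with survivors counted on day 60. Toxic means deaths of ≥5 of 10 animals before the first control death.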

B16 [10] = assay: Antitumor activity against mouse B16 cells allografted in C57BL/6 mouse assessed as prolongation of host survival at 0.60 mg/kg, ip administered on days 1,5 and 9; assay type: functional; settings: route intraperitoneal; how it was run: as §3
B16 [11] = assay: Antitumor activity against mouse B16 cells allografted in C57BL/6 mouse assessed as prolongation of host survival at 0.90 mg/kg, ip administered on days 1,5 and 9; assay type: functional; settings: route intraperitoneal; how it was run: as §3
CHO [12] = assay: Mitotic arrest in CHO cells assessed as increase in cell accumulation at 0.002 ug/ml; assay type: functional, Cricetulus griseus
How it was run: (§4)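 Chinese hamster ovary cells in tissue culture, scored for mitotic arrest as increase in cells in mitotic arrest over control: +++, 40–50%; ++, 15–40%; +, 10–15%; ±, 7–10%; –, 3–7%. Cytotoxicity noted separately.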

CHO [13] = assay: Mitotic arrest in CHO cells assessed as increase in cell accumulation at 0.02 ug/ml; assay type: functional, Cricetulus griseus; how it was run: as §4
CHO [14] = assay: Mitotic arrest in CHO cells assessed as increase in cell accumulation at 0.2 ug/ml; assay type: functional, Cricetulus griseus; how it was run: as §4

| SMILES | inhibition in vivo at 0.4 mg/kg [3] [%] | inhibition in vivo at 0.2 mg/kg [4] [%] | inhibition in vivo at 0.1 mg/kg [6] [%] | further results |
| --- | --- | --- | --- | --- |
| CCCCCCNC(=O)[C@@]1(O)[C@H](O)[C@]2(CC)C=CCN3CC[C@@]4(c5cc([C@@]6(C(=O)OC)C[C@@H]7CN(CCc8c6[nH]c6ccccc86)C[C@](O)(CC)C7)c(OC)cc5N(C)[C@@H]14)[C@@H]32 | 0 | 26 |  | inhibition in vivo at 0.4 mg/kg [1]: 0%; inhibition in vivo at 0.2 mg/kg [2]: 0% |
| CC[C@]1(O)C[C@H]2CN(CCc3c([nH]c4ccccc34)[C@@](C(=O)OC)(c3cc4c(cc3OC)N(C)[C@H]3[C@@](O)(C(=O)NC5CCCCC5)[C@H](O)[C@]5(CC)C=CCN6CC[C@]43[C@@H]65)C2)C1 | 26 | 0 |  | inhibition in vivo at 0.4 mg/kg [1]: 51%; inhibition in vivo at 0.2 mg/kg [2]: 26% |
| C=CCNC(=O)[C@@]1(O)[C@H](O)[C@]2(CC)C=CCN3CC[C@@]4(c5cc([C@@]6(C(=O)OC)C[C@@H]7CN(CCc8c6[nH]c6ccccc86)C[C@](O)(CC)C7)c(OC)cc5N(C)[C@@H]14)[C@@H]32.O=S(=O)(O)O |  | 76 | 0 | Activity (Mus musculus [5]): Toxic |
| C#CCNC(=O)[C@@]1(O)[C@H](O)[C@]2(CC)C=CCN3CC[C@@]4(c5cc([C@@]6(C(=O)OC)C[C@@H]7CN(CCc8c6[nH]c6ccccc86)C[C@](O)(CC)C7)c(OC)cc5N(C)[C@@H]14)[C@@H]32.O=S(=O)(O)O |  | 76 | 51 | Activity (Mus musculus [5]): Toxic |
| CC[C@]1(O)C[C@H]2CN(CCc3c([nH]c4ccccc34)[C@@](C(=O)OC)(c3cc4c(cc3OC)N(C)[C@H]3[C@@](O)(C(=O)N5CCCC5)[C@H](O)[C@]5(CC)C=CCN6CC[C@]43[C@@H]65)C2)C1.O=S(=O)(O)O |  | 0 |  | Activity (Mus musculus [5]): Toxic; inhibition in vivo at 0.2 mg/kg [2]: 51%; Activity (Mus musculus [7]): Toxic |
| CC[C@]1(O)C[C@H]2CN(CCc3c([nH]c4ccccc34)[C@@](C(=O)OC)(c3cc4c(cc3OC)N(C)[C@H]3[C@@](O)(C(=O)NCCC#N)[C@H](O)[C@]5(CC)C=CCN6CC[C@]43[C@@H]65)C2)C1 | 76 | 76 | 0 | inhibition in vivo at 0.05 mg/kg [8]: 0% |
| CC[C@]1(O)C[C@H]2CN(CCc3c([nH]c4ccccc34)[C@@](C(=O)OC)(c3cc4c(cc3OC)N(C)[C@H]3[C@@](O)(C(=O)NCC(O)CO)[C@H](O)[C@]5(CC)C=CCN6CC[C@]43[C@@H]65)C2)C1 (stereo partly specified) | 51 | 26 |  | inhibition in vivo at 0.4 mg/kg [1]: 76%; inhibition in vivo at 0.2 mg/kg [2]: 26% |
| CCCCCCCCCCCCCCCCCC(=O)OCCNC(=O)[C@@]1(O)[C@H](O)[C@]2(CC)C=CCN3CC[C@@]4(c5cc([C@@]6(C(=O)OC)C[C@@H]7CN(CCc8c6[nH]c6ccccc86)C[C@](O)(CC)C7)c(OC)cc5N(C)[C@@H]14)[C@@H]32 | 76 | 51 | 0 | inhibition in vivo at 0.05 mg/kg [8]: 0% |
| CC[C@]1(O)C[C@H]2CN(CCc3c([nH]c4ccccc34)[C@@](C(=O)OC)(c3cc4c(cc3OC)N(C)[C@H]3[C@@](O)(C(=O)NCCSC(c5ccccc5)(c5ccccc5)c5ccccc5)[C@H](O)[C@]5(CC)C=CCN6CC[C@]43[C@@H]65)C2)C1 | 0 | 0 | 0 | survival at 1.2 mg/kg (B16 [9]): 4%; survival at 0.6 mg/kg (B16 [10]): 0%; survival at 0.9 mg/kg (B16 [11]): 1% |
| CC[C@]1(O)C[C@H]2CN(CCc3c([nH]c4ccccc34)[C@@](C(=O)OC)(c3cc4c(cc3OC)N(C)[C@H]3[C@@](O)(C(=O)NCCSC(c5ccc(OC)cc5)(c5ccc(OC)cc5)c5ccc(OC)cc5)[C@H](O)[C@]5(CC)C=CCN6CC[C@]43[C@@H]65)C2)C1 | 0 | 0 | 0 | survival at 1.2 mg/kg (B16 [9]): 35%; survival at 0.6 mg/kg (B16 [10]): 16%; survival at 0.9 mg/kg (B16 [11]): 28% |
| CC[C@]1(O)C[C@H]2CN(CCc3c([nH]c4ccccc34)[C@@](C(=O)OC)(c3cc4c(cc3OC)N(C)[C@H]3[C@@](O)(C(=O)NCCSSCCNC(C)=O)[C@H](O)[C@]5(CC)C=CCN6CC[C@]43[C@@H]65)C2)C1 | 51 | 0 | 0 | survival at 1.2 mg/kg (B16 [9]): 127%; survival at 0.6 mg/kg (B16 [10]): 93%; survival at 0.9 mg/kg (B16 [11]): 118% |
| CC[C@]1(O)C[C@H]2CN(CCc3c([nH]c4ccccc34)[C@@](C(=O)OC)(c3cc4c(cc3OC)N(C)[C@H]3[C@@](O)(C(=O)NCC=O)[C@H](O)[C@]5(CC)C=CCN6CC[C@]43[C@@H]65)C2)C1 | 76 | 76 | 26 | inhibition in vivo at 0.05 mg/kg [8]: 0% |
| CC[C@]1(O)C[C@H]2CN(CCc3c([nH]c4ccccc34)[C@@](C(=O)OC)(c3cc4c(cc3OC)N(C)[C@H]3[C@@](O)(C(=O)NCC(OC)OC)[C@H](O)[C@]5(CC)C=CCN6CC[C@]43[C@@H]65)C2)C1.O=S(=O)(O)O |  | 76 | 76 | Activity (Mus musculus [5]): Toxic; inhibition in vivo at 0.05 mg/kg [8]: 0% |
| CC[C@]1(O)C[C@H]2CN(CCc3c([nH]c4ccccc34)[C@@](C(=O)OC)(c3cc4c(cc3OC)N(C)[C@H]3[C@@](O)(C(=O)NCCC(=N)OC)[C@H](O)[C@]5(CC)C=CCN6CC[C@]43[C@@H]65)C2)C1 | 0 | 0 | 0 | inhibition in vivo at 0.05 mg/kg [8]: 0% |
| CC[C@]1(O)C[C@H]2CN(CCc3c([nH]c4ccccc34)[C@@](C(=O)OC)(c3cc4c(cc3OC)N(C)[C@H]3[C@@](O)(C(=O)NCCc5ccc(O)cc5)[C@H](O)[C@]5(CC)C=CCN6CC[C@]43[C@@H]65)C2)C1 | 26 | 0 | 0 | survival at 1.2 mg/kg (B16 [9]): 190%; survival at 0.6 mg/kg (B16 [10]): 125%; survival at 0.9 mg/kg (B16 [11]): 152% |
| CC[C@]1(O)C[C@H]2CN(CCc3c([nH]c4ccccc34)[C@@](C(=O)OC)(c3cc4c(cc3OC)N(C)[C@H]3[C@@](O)(C(=O)NCCc5ccc(O)c(O)c5)[C@H](O)[C@]5(CC)C=CCN6CC[C@]43[C@@H]65)C2)C1 | 26 | 0 | 0 | survival at 1.2 mg/kg (B16 [9]): 154%; survival at 0.6 mg/kg (B16 [10]): 28%; survival at 0.9 mg/kg (B16 [11]): 128% |
| CC[C@]1(O)C[C@H]2CN(CCc3c([nH]c4ccccc34)[C@@](C(=O)OC)(c3cc4c(cc3OC)N(C)[C@H]3[C@@](O)(C(=O)OC)[C@H](O)[C@]5(CC)C=CCN6CC[C@]43[C@@H]65)C2)C1 |  |  |  | Activity (CHO [12]): 3%; Activity (CHO [13]): 40% |
| COc1cc2c(c(OC)c1OC)-c1ccc(OC)c(=O)cc1[C@@H](NC(C)=O)CC2 [COLCHICINE] |  |  |  | Activity (CHO [13]): 3%; Activity (CHO [14]): 15% |
